Source: PubChem (several laboratories)
CRFR2-BP antag: CRF-BP/CRF-R2 complex antagonism; actives 0.59% (n = 350,000); inhibition, % at 11.8 µM; HEK293 CRF-R2/CRF-BP, CRF-induced calcium fluorescence;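 active = inhibition of the ligand-induced calcium signal above about 50% at the single tested concentration, limit read from the data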
GPR7 antag: blocks human GPR7 receptor signaling | GPR7-expressing cells, fluorescence antagonist assay | inhibition, % at 4.4 µM | actives 1.1% (n = 290,000); in the data active = inhibition above about 16%, passing the limit was not always enough;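 note: cells stimulated with the agonist NPW; 0% = agonist with vehicle and 100% = vehicle without agonist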
Target sequence (P48145 whole entry, looked up): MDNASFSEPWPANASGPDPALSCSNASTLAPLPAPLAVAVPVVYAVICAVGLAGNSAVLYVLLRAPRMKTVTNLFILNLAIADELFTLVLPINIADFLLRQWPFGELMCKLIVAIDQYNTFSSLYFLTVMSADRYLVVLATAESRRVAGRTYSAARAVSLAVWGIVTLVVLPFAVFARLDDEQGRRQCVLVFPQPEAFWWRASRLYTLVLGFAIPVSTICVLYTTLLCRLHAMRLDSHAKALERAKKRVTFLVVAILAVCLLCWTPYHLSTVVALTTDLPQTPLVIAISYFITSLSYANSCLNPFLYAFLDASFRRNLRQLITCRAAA
CRFBP-R2 agonist: agonists of human CRF-binding protein/CRF-R2 receptor complex. HEK293 CRF-R2/CRF-BP, calcium dye fluorescence (FLIPR); percent of saturating CRF peptide response. activation, % at 13.2 µM. actives 0.46% (n = 350,000). AID 588473;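 active = activation of at least 50%, plus an integration ratio under a set limit after plate pattern correction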;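 note: plate controls were neutral control wells without compound for no effect and CRF at EC100 for full effect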
TRPML3 ag: human mucolipin-3 channel agonism; activation, % at 3 µM; HEK293 TRPML3-YFP, Fluo-8 calcium fluorescence; 100% = the carbachol control signal; actives 0.29% (n = 220,000);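 active = activation above its plate's cutoff, the mean activation of the plate's test wells plus 3 SD, cut at about 12% in these data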;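 note: 0% = DMSO only wells and 100% = carbachol wells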
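system = HEK293 cells stably carrying human TRPML3-YFP | doses = one concentration, 3 µM nominal, 0.3% DMSO | timing = dye loading 1 h 37 °C then 30 min ambient, 125 s read | detection = Fluo-8 calcium dye fluorescence, ex 470-495, em 515-575 nm | benchmarks = high control carbachol 87 µM, low control DMSO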
TRPN1 ag: agonists of zebrafish TRPN1 channel. activation, % at 3 µM. actives 0.18% (n = 220,000). HEK293 zebrafish TRPN1-YFP, Fluo-8 calcium fluorescence; 100% = response to 87 µM carbachol;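 active = activation above its plate's cutoff, the mean activation of test wells on that plate plus 3 SD, cut at about 19% in these data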;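 note: 0% = DMSO alone and 100% = 87 µM carbachol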
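Material: zebrafish TRPN1-YFP in HEK293 cells. Doses: one dose of 3 µM, 0.3% DMSO. Incubation: dye 1 h 37 °C plus 30 min RT. Measured by: intracellular calcium fluorescence with Fluo-8.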
GPR7 antag cf: human GPR7 antagonism, confirmation assay; actives 52% (n = 2,400); shares compounds with GPR7 antag; inhibition, % at 4.4 µM; GPR7-expressing cells, calcium fluorescence antagonist mode; in the data active = inhibition above about 24%;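 note: stimulated with the GPR7 agonist NPW; 0% = agonist plus vehicle and 100% = vehicle alone without agonist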
MCHR1 antag: MCHR1 (human) antagonism in GPR7 counter-screen; shares compounds with GPR7 antag; MCHR1-expressing cells, fluorescence antagonist assay; inhibition, % at 4.4 µM; actives 62% (n = 2,400); AID 2148; in the data active = inhibition above about 22%;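 note: 0% = vehicle with agonist and 100% = vehicle without agonist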
The depositor's hits bear a star. A selection: hits, their analogues and other compounds. The true share with any hit is near 2%.

For O=C(CSc1cccc[n+]1[O-])NC1CCCCC1 the results were CRFR2-BP antag -6 and CRFBP-R2 agonist 1.
Screening Nc1cc(OC(=O)c2ccc(F)cc2)nn1S(=O)(=O)c1ccc(F)cc1 returned CRFR2-BP antag 2, GPR7 antag 14 and CRFBP-R2 agonist -1.
For Cc1ccc(Cl)c(N/C=C/C(=O)c2ccccc2)c1 the results were CRFR2-BP antag 1, GPR7 antag -14 and CRFBP-R2 agonist 0.
`CC(Oc1ccc(Cl)cc1)C(=O)Nc1ccc(S(=O)(=O)Nc2nccs2)cc1` (configuration not stated) gave CRFR2-BP antag -31, GPR7 antag 24*, CRFBP-R2 agonist 38, GPR7 antag cf 20 and MCHR1 antag 3.
For O=C(c1ccc2c(c1)OCO2)N(CC1CCCO1)C1(C(=O)NC2CCCCC2)CCCCC1 (configuration not stated) the results were CRFR2-BP antag -5, GPR7 antag 34*, CRFBP-R2 agonist -1, TRPML3 ag 0, TRPN1 ag -2, GPR7 antag cf 29* and MCHR1 antag 30*.
OC(C#CCCN1CCCCC1)(c1ccccc1)c1ccccc1 was read as CRFR2-BP antag -13, GPR7 antag 22*, CRFBP-R2 agonist 1, TRPML3 ag 0, TRPN1 ag -1, GPR7 antag cf -8 and MCHR1 antag 6.
Screening Cc1ccccc1OCC(=O)OCC(=O)Nc1cc(S(C)(=O)=O)ccc1Cl returned CRFR2-BP antag 18 and CRFBP-R2 agonist 0.
For O=[N+]([O-])c1ccc(-c2csc3[n+]2CCS3)cc1 the results were CRFR2-BP antag 13, GPR7 antag 29*, CRFBP-R2 agonist 1, TRPML3 ag 1, TRPN1 ag 0, GPR7 antag cf -1 and MCHR1 antag 14.
Screening CCOn1c(=O)c(-c2cccc(Br)c2)[n+]([O-])c2ccccc21 returned CRFR2-BP antag 13, GPR7 antag -16 and CRFBP-R2 agonist 0.
Screening CCC(C)(C)NC(=O)c1cc(S(=O)(=O)N2CCc3ccccc32)cn1C returned CRFR2-BP antag 7, GPR7 antag 21*, CRFBP-R2 agonist -4, GPR7 antag cf 10 and MCHR1 antag 35*.
Screening CCSCCOC(=O)C1=C(C)N(C)C(=O)NC1c1cc(OC)ccc1OC (configuration not stated) returned CRFR2-BP antag -15, GPR7 antag 23*, CRFBP-R2 agonist -2, TRPML3 ag -1, TRPN1 ag -2, GPR7 antag cf -5 and MCHR1 antag 10.
For COc1ccc(N(CC(=O)NCc2ccc(Cl)cc2)S(=O)(=O)c2ccccc2[N+](=O)[O-])c(OC)c1 the results were CRFR2-BP antag -55, GPR7 antag 37*, CRFBP-R2 agonist 16, TRPML3 ag 5, TRPN1 ag 6, GPR7 antag cf 34* and MCHR1 antag 38*.
`CN(C)c1ccc(/C=C/C=C2/SC(=S)N(c3ccccc3)C2=O)cc1` gave CRFR2-BP antag -20, GPR7 antag -7, CRFBP-R2 agonist 0, TRPML3 ag 3 and TRPN1 ag 6.
`COc1ccc(C(=O)NCc2nnc(SCC(=O)Nc3cc(Cl)ccc3OC)o2)cc1` gave CRFR2-BP antag 25, GPR7 antag 40*, CRFBP-R2 agonist -1, GPR7 antag cf 10 and MCHR1 antag 15.
For Cc1c(C(=O)OCc2ccccc2)nnn1-c1nonc1N the results were CRFR2-BP antag -64, GPR7 antag 21*, CRFBP-R2 agonist 20, TRPML3 ag 0, TRPN1 ag 0, GPR7 antag cf -3 and MCHR1 antag 6.
